Only some compounds are listed: those with a hit (about 1.9% of all), similar ones and a draw of the others.
MsrA inhibitor = bovine MsrA enzyme inhibitors, primary screen, biochemical, absorbance, HTS | Methionine sulfoxide reductase A (Bos taurus) | purified bovine MsrA, absorbance read-out | inhibition, % at 15.5 µM | hit rate 0.75% among 360,000; in the data active = inhibition above about 4.5%
UCH37 inh = inhibitors of human UCH37 deubiquitinase, primary screen, biochemical, Ub-AMC cleavage, fluorescence; purified proteasome/UCH37; inhibition, % (no concentration beside the values); hit rate 0.33% among 330,000; AID 588478, 2011;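 active = mean inhibition over replicate wells above about 20%, limit read from the data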
Target sequence (Q9Y5K5 whole entry, looked up): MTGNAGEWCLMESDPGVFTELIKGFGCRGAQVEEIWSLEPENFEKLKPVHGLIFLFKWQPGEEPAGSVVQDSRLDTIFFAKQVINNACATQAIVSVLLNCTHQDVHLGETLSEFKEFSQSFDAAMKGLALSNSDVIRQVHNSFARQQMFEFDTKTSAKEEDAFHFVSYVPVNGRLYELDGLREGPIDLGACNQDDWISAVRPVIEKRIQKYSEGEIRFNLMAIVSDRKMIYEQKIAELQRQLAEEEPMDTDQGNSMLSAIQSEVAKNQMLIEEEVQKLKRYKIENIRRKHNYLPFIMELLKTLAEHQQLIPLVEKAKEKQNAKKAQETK
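Signal – fluorescence, ex 355 nm, em 460 nm · System – Proteasome-bound UCH37 · Input – 0.15 nM proteasome as dispensed · Timing – 30 min preincubation with enzyme, 25 min cleavage at room temperature · Read-out basis – percent inhibition of cleavage signal versus uninhibited and no-proteasome wells · Medium – Tris-HCl pH 7.4 with ATP-MgCl2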
Glyco luc inh = increase of ERlucT glycosylation luciferase signal, primary screen, N-linked glycosylation inhibitor project, D54 ERlucT cells, luminescence, set 2. D54 ERlucT glycosylation luciferase reporter, 24 h; percent of 100 nM tunicamycin response. reporter increase, % at 12.5 µM. AID 588692, 2011. hit rate 0.23% among 360,000;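 active = mean luciferase reporter signal, scaled so untreated is 0 and the glycosylation-blocking control 100, at or above a set limit in every replicate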;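 note: luciferase carries N-glycosylation sites so blocking glycosylation raises the light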
aDG glyco act = activators of alpha-DG glycosylation, primary screen, uHTS, Pro5-aDG cells, AlphaScreen. alpha-DG glycosylation AlphaScreen (IIH6); 0% Pro5, 100% B10-LARGE cell signal. activation, % at 10 µM. hit rate 0.22% among 360,000;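 active = activation of at least 8% versus controls, or a plate z-score of at least 8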;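 note: Pro5 are CHO cells carrying HIG-tagged alpha-DG that lacks glycosylation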
MsrA act = bovine MsrA enzyme activators, primary screen, biochemical, absorbance, HTS; purified bovine MsrA, absorbance read-out; hit rate 0.3% among 360,000; Methionine sulfoxide reductase A (Bos taurus); activation, % at 10.6 µM; AID 602163, 2012; in the data active = activation above about 7.5%
Vif inh = HIV Vif self-association inhibitors, primary screen, imaging, HEK293T, single point. HEK293T cells, Vif self-association by quenched fluorescence, 24 h. inhibition, % at 7.49 µM. hit rate 0.35% among 340,000; in the data active = inhibition above about 50%, passing the limit was not always enough
MsrA activ conf = bovine MsrA activators, retest, confirmation, biochemical, absorbance, HTS. shares compounds with MsrA act. purified bovine MsrA, absorbance read-out. activation, % at 10.6 µM. hit rate 12% among 1,000; in the data active = activation above about 4%;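 note: enzyme coupled to thioredoxin and thioredoxin reductase with NADPH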
Of the large screens only hits and unclear results are named; the others gave an inactive call (follow-up assays come after a bar, where shown).

S=c1[nH]nc(COc2ccccc2)n1N=Cc1cccc(Cl)c1Cl	none (no result: MsrA inhibitor, Glyco luc inh, aDG glyco act, MsrA act, Vif inh)
CN(C(=O)c1cccc(NC(=O)Cc2cccc(NC(=O)C3CCN(C(=O)c4ccccc4)CC3)c2)c1)C1CC1	MsrA act 8.7 (no result: Vif inh) | MsrA activ conf inactive
CCc1ccc(C(O)(C(C)C)C(CN2CCOCC2)c2ccccc2)cc1 (configuration not stated)	MsrA act 8.1 | MsrA activ conf inactive
O=C(NN=Cc1ccoc1)c1ccccc1Br	none (no result: MsrA inhibitor, Glyco luc inh, aDG glyco act, MsrA act, Vif inh)
O=C(NN=Cc1cccs1)c1[nH]ncc1Br	none (no result: MsrA inhibitor, Glyco luc inh, aDG glyco act, MsrA act, Vif inh)
Clc1cc(Br)ccc1OCCN1CCOCC1	none
COc1ccc(C(=NO)c2nccc3cc(OC)c(OC)cc23)cc1OC	none (no result: MsrA inhibitor, Glyco luc inh, aDG glyco act, MsrA act, Vif inh)
CC(=NN(c1ccccc1)c1ccccc1)c1ccc(N)cc1	none (no result: MsrA inhibitor, Glyco luc inh, aDG glyco act, MsrA act, Vif inh)
O=C(NN=Cc1cccnc1)c1cc(C2CC2)nc2ccccc12	none (no result: MsrA inhibitor, Glyco luc inh, aDG glyco act, MsrA act, Vif inh)
CCn1cc(C=NNC(=O)c2ccc3c(c2)OCO3)c(C)n1	none (no result: MsrA inhibitor, Glyco luc inh, aDG glyco act, MsrA act, Vif inh)
COc1cc(OC)c(CN2CCCCCCC2)cc1Br	MsrA act 12 (no result: Vif inh) | MsrA activ conf inactive
O=C(OCCN1CCCC1)C1(c2ccccc2)CCCC1	MsrA act 9.6 | MsrA activ conf inactive
COc1ccc(/C=N/Nc2nnc(C)n2N)cc1OC	MsrA act 9.0 (no result: UCH37 inh) | MsrA activ conf inactive
Cc1nn(-c2ccccc2)c(N2CCCC2)c1C=NNC(=O)c1ccccc1O	none (no result: MsrA inhibitor, Glyco luc inh, aDG glyco act, MsrA act, Vif inh)
CC(C)(C)NC(=O)/C=C/c1ccc(C(F)(F)F)cc1	MsrA act 8.2 | MsrA activ conf inactive
S=C(NN=Cc1ccccc1Cl)Nc1cccc(Cl)c1Cl	none (no result: MsrA inhibitor, Glyco luc inh, aDG glyco act, MsrA act, Vif inh)
CN(CCCC(=O)Nc1ccncc1)S(=O)(=O)c1ccc(Cl)cc1	MsrA act 7.9 | MsrA activ conf inactive
CC(=NNC(=O)c1cc(-c2cccc([N+](=O)[O-])c2)n[nH]1)c1cccc(O)c1	none (no result: MsrA inhibitor, Glyco luc inh, aDG glyco act, MsrA act, Vif inh)
CC1CCCCN1C(=O)CSc1nnc(-c2ccco2)n1C (configuration not stated)	MsrA act 26 | MsrA activ conf inactive
CCOC(=O)C1C(=NO)CC(C)(O)C(C(=O)OCC)C1c1ccc(OC)c(OC)c1 (configuration not stated)	none (no result: MsrA inhibitor, Glyco luc inh, aDG glyco act, MsrA act, Vif inh)
COc1ccc(C2CC(Cn3cc(C#N)c(=O)n(C)c3=O)ON2C)cc1 (configuration not stated)	MsrA act 9.3 | MsrA activ conf inactive
Cn1cnnc1SC1c2cccc3cccc(c23)C1NS(=O)(=O)c1ccccc1 (configuration not stated)	none
O=C1C[C@@H]2CCN3C(=O)CCC[C@@H]([C@H]23)[C@H]1Cc1ccccc1	none
COc1ccc(-c2nnn(Cc3ccccc3F)n2)cc1	MsrA act 16 | MsrA activ conf inactive
CCOC(=O)Cn1cc(-c2ccccc2)nn1	MsrA act 8.3 | MsrA activ conf inactive
CCCCCC#CCN1CCN(C23CC4CC(CC(C4)C2)C3)CC1	MsrA act 8.8 (no result: MsrA inhibitor, UCH37 inh) | MsrA activ conf inactive
C=CCN(c1cccc(C(F)(F)F)c1)S(=O)(=O)c1cccc(C(=O)OCC(=O)Nc2ccccc2)c1	MsrA act 8.3 | MsrA activ conf inactive
COC(=O)c1cc(C)nc2c1c(C)nn2-c1ccccc1	MsrA act 13 (no result: UCH37 inh) | MsrA activ conf inactive
COc1ccc(C=NNc2ccc([N+](=O)[O-])cn2)cc1	none
COc1ccc(C=NN2CCN(c3ccc(Cl)cc3)CC2)cc1	none (no result: MsrA inhibitor, Glyco luc inh, aDG glyco act, MsrA act, Vif inh)
CN(N=Cc1ccc2c(c1)OCO2)c1ccccc1	none (no result: MsrA inhibitor, Glyco luc inh, aDG glyco act, MsrA act, Vif inh)
CCOc1ccc(CC(=O)NN=Cc2cccnc2)cc1	none (no result: MsrA inhibitor, Glyco luc inh, aDG glyco act, MsrA act, Vif inh)
COC(=O)CNC(=O)COC(=O)/C=C/c1ccc2ccccc2n1	MsrA act 8.7 | MsrA activ conf inactive
CCCOc1ccc(C=NNc2ccccc2[N+](=O)[O-])c(OCCC)c1	none (no result: MsrA inhibitor, Glyco luc inh, aDG glyco act, MsrA act, Vif inh)
CC(=O)c1cc2c(cc1NC(=O)c1ccc(-n3nc(C)cc3C)cc1)OCO2	none (no result: UCH37 inh)
COC(=O)CCCNC(=O)c1ccc2oc(CCCc3ccccc3)nc2c1	MsrA act 11 | MsrA activ conf inactive
COC(=O)c1ccccc1NC(=O)c1cnc2sccn2c1=O	none
CCOc1ccc(C=Nn2c(SC)nnc2-c2ccccc2)cc1OCC	none (no result: MsrA inhibitor, Glyco luc inh, aDG glyco act, MsrA act, Vif inh)
C=CCOc1c(Br)cc(C=Nn2c(CC)n[nH]c2=S)cc1Br	none (no result: MsrA inhibitor, Glyco luc inh, aDG glyco act, MsrA act, Vif inh)
Cc1ccsc1/C=N/n1c(-c2ccco2)n[nH]c1=S	MsrA act 11 (no result: UCH37 inh) | MsrA activ conf inactive
CCOc1ccc(S(=O)(=O)N2CCCC(C(=O)NCc3cccnc3)C2)cc1 (configuration not stated)	MsrA act 8.9 (no result: Glyco luc inh, Vif inh) | MsrA activ conf inactive
CC(=NO)C(=O)NCCN1CCCCC1	none (no result: MsrA inhibitor, Glyco luc inh, aDG glyco act, MsrA act, Vif inh)
NC(=O)CSc1nc2ccc([N+](=O)[O-])cc2[nH]1	none
CC(=O)NNC(=S)NC(=O)c1ccccc1	MsrA act 8.3 | MsrA activ conf inactive
Cc1ccc(-n2[nH]c(C)c(C=Nc3ccc4[nH]c(=O)[nH]c4c3)c2=O)cc1	MsrA act 7.8 (no result: UCH37 inh) | MsrA activ conf inactive
CCOc1cc(C)c(Cl)cc1S(=O)(=O)NCc1ccc2c(c1)OCO2	MsrA act 7.8 | MsrA activ conf inactive
CC[C@H]1C(=O)[C@@H](Cc2ccccc2)[C@@H]2CCN3C(=O)CCC[C@H]1[C@H]23	MsrA act 17 (no result: UCH37 inh) | MsrA activ conf inactive
COc1ccc(C2CC(c3cccs3)=Nc3ccccc3S2)cc1 (configuration not stated)	MsrA act 10 | MsrA activ conf inactive
O=C(COC(=O)Cc1ccsc1)Nc1ccccc1	MsrA act 25 | MsrA activ conf inactive
c1ccn(-c2ccc(N3CCOCC3)cc2)c1	MsrA act 10 | MsrA activ conf inactive
CCN(CC)S(=O)(=O)c1cc(NC(=O)COC(=O)CCC(=O)c2cccs2)ccc1C	MsrA act 8.4 | MsrA activ conf inactive
CC(OC(=O)CNC(=O)C12CC3CC(CC(C3)C1)C2)C(=O)Nc1ccc(S(N)(=O)=O)cc1 (configuration not stated)	MsrA act 9.1 | MsrA activ conf inactive
O=C(NCCO)c1cccc(Nc2nc(-c3ccccc3)c3cc(Cl)ccc3n2)c1	MsrA act 17 | MsrA activ conf inactive
